CSC inhib: cancer stem cell inhibition | 1.1% of 300,000 active | cancer stem cell-like cells viability, luminescence | inhibition, % at 7.5 µM | AID 2717; in the data active = inhibition above about 75%; tested in HMLE shEcad cells
aSyn 5UTR inh: 5' untranslated region of α-synuclein, MLPCN primary screen | alpha-synuclein 5'UTR reporter, inhibitor activity | inhibition, % (tested at 7.5 µM) | 0.82% of 300,000 active | AID 1813; in the data active = inhibition above about 60%;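 also: H4 neuroglioblastoma cells stably carrying SNCA 5'UTR luciferase fusion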
Mdm2 MdmX PPI: human Mdm2/MdmX binding inhibition; O15151+Q00987; SaOS-2 split-luciferase Mdm2/MdmX complementation, luminescence; inhibition, % at 8 µM; 3% of 330,000 active;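 active = inhibition of at least 50% at 8 µM in the primary screen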
T cruzi inh: blocks replication of Trypanosoma cruzi | T. cruzi beta-gal in NIH3T3, luminescence, 90 h | inhibition, % (test concentration not listed) | 1.4% of 300,000 active | AID 1885;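 active = mean inhibition across valid replicates above about 55%, limit read from the data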;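 also: signal also drops with host cell toxicity which is not excluded here; higher percent means less beta-gal luminescence so fewer parasites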
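Assay system: NIH/3T3 fibroblasts plus reporter T. cruzi. Amount: NIH/3T3 cells, 5,000 per well. Buffer or medium: DMEM, 2% fetal bovine serum. Doses: compound pinned at 50 nL/well, DMSO. Schedule: ≥90 h infection period, 3 h prior cell attachment. Signal: luminescent β-galactosidase signal after 60 min lysis. Read-out: parasite load inhibition, %.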
SKKanGAS inh: blocks kanamycin growth of S. pyogenes SKKanGAS strain. BacTiter-Glo, 6 h. inhibition, % at 7.5 µM. 1.3% of 300,000 active;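 active = mean replicate score, as percent of positive control median, at least 50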;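 also: strain carries kanamycin resistance gene driven by streptokinase promoter and grows in 40 µg/ml kanamycin; loss of luminescence reflects streptokinase promoter inhibition or plain growth inhibition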
Mdm2-MdmX conf: confirmation of human Mdm2/MdmX interaction inhibitors; shares compounds with Mdm2 MdmX PPI; Mdm2-MdmX binding, luminescent assay; 55% of 10,000 active; inhibition, % at 8 µM; AID 489028; in the data active = inhibition above about 40%
Full FLuc ctr: full-length luciferase inhibition in Mdm2/MdmX counter-screen | AID 504607 | shares compounds with Mdm2 MdmX PPI | SaOS-2 full-length luciferase counterscreen, luminescence | 77% of 6,200 active | inhibition, % at 8 µM;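 active = mean inhibition at 8 µM reaching about 37%, which flags the compound as non-specific, limit read from the data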;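 also: p53-null SaOS-2 cells with luciferase driven by a doxycycline-inducible promoter; compound on cells about two nights before reading with doxycycline added after day one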
A number is an active result; i = inactive; ? = inconclusive; nt = no result shown; + = active, no number. Rows were chosen to be rich in hits. Some 5.4% of all compounds tested hit in one or more screens of this group.

SMILES	CSC inhib	aSyn 5UTR inh	Mdm2 MdmX PPI	T cruzi inh	SKKanGAS inh	Mdm2-MdmX conf	Full FLuc ctr
NS(=O)(=O)c1ccc(F)c(C(=O)O)c1	i	i	i	i	i	nt	nt
Cn1cnc([N+](=O)[O-])c1SCCO	i	i	i	i	i	nt	nt
CCOC(=O)c1oc2ccc(S(=O)(=O)n3nc(-c4ccc(Cl)cc4)cc3N)cc2c1C	i	i	62	i	i	54	57
CCOc1ccc2nc(NC(=O)c3ccccn3)sc2c1	94	80	76	i	81	76	42
CN(C)CCCN(C(=O)c1ccc(C(=O)c2ccccc2)cc1)c1nc2cc3c(cc2s1)OCCO3	i	i	53.5	i	i	i	87.4
COc1ccc(CNC(=O)CNS(=O)(=O)c2cccs2)cc1	i	i	i	i	i	nt	nt
O=C(CSc1ccc(-c2ccccn2)nn1)Nc1ccc(F)c(F)c1	i	i	67.4	i	i	43.3	55.2
COc1ccc(/C=C/C(=O)OCC(=O)c2ccc3c(c2)NC(=O)CO3)cc1	i	i	91.9	i	i	i	nt
COc1ccc(OC)c(NC(=O)c2ccc3c(=O)n(CCc4ccccc4)c(=S)[nH]c3c2)c1	i	i	i	i	i	nt	nt
Cc1ccnc(NC(=O)CNC(=O)c2ccccc2Br)c1	i	i	i	i	i	nt	nt
O=C(CN1C(=O)C2CC=CCC2C1=O)NC1CCCc2ccccc21 (stereo unspecified)	i	i	i	i	i	nt	nt
CN(C)c1ccc(/C=N/NC(=O)c2ccc(NC(=O)c3ccccc3)cc2)cc1	i	i	57	i	i	i	nt
COc1cccc(CN(C)C(=O)C(CCSC)NS(=O)(=O)c2ccc3c(c2)OCCO3)c1OC (stereo unspecified)	i	i	67	i	i	56	72
COc1cccc(CC(=O)n2nc(N)c3cc4ccc(OC)cc4nc32)c1	i	i	64.1	i	i	i	nt
O=C(Nc1cccc(F)c1)/C(=C/c1ccco1)NC(=O)c1ccco1	i	i	i	i	i	nt	nt
O=C(Nc1cccc(O)c1)C1CC(c2ccc(Cl)cc2)=NO1 (stereo unspecified)	i	i	i	i	i	nt	nt
CC(C)Cc1ccc(C(C)C(N)=NCCc2ccccc2)cc1 (stereo unspecified)	i	i	81.5	i	i	71.9	48.3
COc1ccc(S(=O)(=O)N2CCN(C/C=C/c3ccccc3)CC2)cc1F	i	i	i	i	i	nt	nt
CCc1ccc(C(C(=O)NC2CCCC2)N(C(=O)/C=C/C(=O)Nc2cc(C)on2)c2ccccc2C)cc1 (stereo unspecified)	i	i	77	i	i	75	59
Cc1ccc(C)c(C(=O)c2ccccc2NC(=O)c2ccccn2)c1	i	i	57	i	i	58	73
Cn1c(Oc2ccc3c(c2)OCO3)nc2c1c(=O)n(Cc1ccccc1)c(=O)n2C	i	i	62	i	i	i	nt
CCOC(=O)c1c(C)[nH]c(C)c1C(=O)COC(=O)/C=C/c1ccc(OC)cc1	nt	nt	69.2	nt	nt	77.1	53.1
Cc1cccc2nc(COc3ccc(-c4ccccc4)cc3)cn12	i	i	63	i	i	i	78
CCOC(=O)N1CCN(S(=O)(=O)c2cc(-c3nn4c(C)nnc4c4ccccc34)ccc2C)CC1	i	i	59	i	i	i	nt
COC(=O)c1ccccc1S(=O)(=O)NNC(=O)Nc1ccccc1	i	i	69	i	i	50	75
SMILES	CSC inhib	aSyn 5UTR inh	Mdm2 MdmX PPI	T cruzi inh	SKKanGAS inh	Mdm2-MdmX conf	Full FLuc ctr
CC(C)(C)c1ccc(OC(=O)Cn2c(C(F)(F)F)nc3ccccc32)cc1	i	i	i	i	i	nt	nt
O=C(Nc1nnc(C2CC2)o1)c1ccc(S(=O)(=O)N2CCCCC2)cc1	i	i	i	i	i	nt	nt
CC1CCN(Cc2c(C(=O)N/N=C/c3cc(Br)ccc3O)nnn2-c2nonc2N)CC1	nt	77	85	59	80	83	56
O=C(O)c1cc2c(ccc3ccccc32)oc1=O	i	i	i	i	i	nt	nt
CCn1cc(/C=C2\SC(=O)N(CC(=O)Nc3ccc4c(c3)OCO4)C2=O)c2ccccc21	i	nt	67.9	nt	nt	46.9	90.7
COc1ccc(CN2C(=O)NC3(CCCCCC3)C2=O)cc1F	i	i	i	i	i	nt	nt
Cc1cc2c(N=NC(=O)C3CC3c3ccccc3)c(O)[nH]c2cc1Br (stereo unspecified)	i	i	54	i	i	i	nt
COc1ccc(CN(C(=O)/C=C/C(=O)c2ccc(OC)cc2O)C(C(=O)NC2CCCCC2)c2ccncc2)cc1 (stereo unspecified)	i	i	i	i	i	nt	nt
Cc1ccc(NC(=O)CSc2ccc(-c3ccccn3)nn2)cc1	i	i	54.6	i	i	41.4	78.5
CCOc1ccc(-n2c(C)c(C(C)=O)c3cc(OCC(N)=O)ccc32)cc1	i	i	i	i	i	nt	nt
O=C(NCCC1CCCCN1S(=O)(=O)c1cccs1)C(=O)Nc1ccccc1 (stereo unspecified)	i	i	i	i	i	nt	nt
Cc1c(NS(C)(=O)=O)cccc1-c1nc2cccnc2s1	i	i	i	i	i	nt	nt
COc1ccc2nc(NC(=O)c3cccc(-c4cc5ccccc5oc4=O)c3)sc2c1	?	i	78	i	i	64	120
Cc1cc(-c2nnc3n2N=C(c2ccc(-c4ccccc4)cc2)CS3)n[nH]1	i	i	69.7	i	i	i	nt
COc1ccc2cc(C(=O)N3CCc4ccccc43)[nH]c2c1	i	i	i	i	i	nt	nt
Cc1ccc(NC(=O)CCl)cc1S(=O)(=O)N1CCCCCC1	i	i	97.2	i	i	i	nt
Nc1c(N(C(=O)Nc2ccc(Cl)c(Cl)c2)C2CCCC2)c(=O)[nH]c(=O)n1Cc1ccccc1	i	i	77.5	i	i	i	nt
O=C(CCN1C(=O)/C(=C/c2ccccc2)SC1=S)N1CCCCCC1	i	i	95	i	i	77	52
CCCCC(=O)NC(c1ccc(N(C)C)cc1)c1ccc2cccnc2c1O (stereo unspecified)	108.2	62.4	74.6	56.6	i	86.0	i
Cc1ccc(N2C(=O)N3[C@H]4c5ccccc5OC[C@@H]4[C@@H](c4ccccc4)[C@@]3(C)C2=O)cc1	nt	i	52	i	i	i	nt
CCC(C)(C)n1nnnc1CN(Cc1cccs1)Cc1cc2cc(OC)ccc2[nH]c1=O	i	i	i	i	i	nt	nt
Cc1ccc(/C=N/N2C(=S)SC(C)(C)C2N(O)C(=O)Nc2ccc([N+](=O)[O-])cc2)cc1 (stereo unspecified)	i	i	67.5	i	i	i	nt
Cc1cc(C)c(C)c(S(=O)(=O)N2CCC(C(=O)NNC(=O)c3ccccc3O)CC2)c1C	i	i	66.5	i	60.8	65.5	45.2
OCCCNc1ncnc2scc(-c3ccc(Cl)cc3)c12	i	i	71	i	i	60	i
Cc1cccc(C)c1NC(=O)CN(c1ccccn1)S(=O)(=O)c1ccc(F)cc1	i	i	i	i	i	nt	nt
C=CCn1c2ccccc2c(=O)c2cc(C#Cc3ccsc3)ccc21	i	i	nt	i	i	nt	nt
Cc1ccc2nc(NC(=O)c3ccccn3)sc2c1	84	111	100	69	85	90	56
Cc1ccc(C(=O)OCC(=O)NC(=O)NCc2ccccc2)cc1C	i	nt	i	nt	nt	nt	nt

High-throughput results (PubChem BioAssay)
